High-throughput results as filed in PubChem.
T cruzi growth-1: T. cruzi proliferation inhibition; T. cruzi beta-gal in NIH3T3, GalScreen luminescence, 90 h; inhibition, % at 8.34 µM; 77,000 tested, 5.9% active;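 active = mean inhibition above about 93%, with at least 55% of replicates each passing it, limit read from the data, passing the limit was not always enough; inconclusive = only one of those two conditions holds; inactive = neither condition holds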
GASC1 inh: inhibitors of human demethylase GASC-1 KDM4C. GST-KDM4C 2-372, H3K9me3 peptide, LANCE TR-FRET. inhibition, % at 12.5 µM. Q9H3R0. 96,000 tested, 0.15% active. AID 720574;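 active = mean replicate inhibition above about 25%, with at least 55% of replicates also reaching it, limit read from the data, passing the limit was not always enough; inconclusive = only one of those two conditions met; inactive = neither condition met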
Target sequence (Q9H3R0 2-372 limits assumed): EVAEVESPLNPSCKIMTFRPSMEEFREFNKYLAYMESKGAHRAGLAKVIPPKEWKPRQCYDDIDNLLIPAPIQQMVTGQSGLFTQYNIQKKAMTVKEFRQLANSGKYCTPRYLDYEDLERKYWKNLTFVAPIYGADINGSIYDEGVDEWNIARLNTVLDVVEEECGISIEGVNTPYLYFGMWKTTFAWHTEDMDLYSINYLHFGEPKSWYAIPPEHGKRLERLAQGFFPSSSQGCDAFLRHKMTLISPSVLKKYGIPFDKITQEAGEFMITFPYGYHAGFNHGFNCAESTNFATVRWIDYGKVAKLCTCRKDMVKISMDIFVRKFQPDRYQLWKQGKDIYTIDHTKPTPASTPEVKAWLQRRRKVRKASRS
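Material: GST-tagged GASC-1 (JMJD2C) catalytic fragment, aa 2-372 / Quantity: enzyme final amount 10 nM / Medium: HEPES buffer, pH 7.5, plus ascorbate / Doses: one test concentration per compound / Incubation: 30 min reaction, 60 min detection, RT / Measured by: LANCE TR-FRET / Read-out: inhibition from TR-FRET ratio decrease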
IDH1 mut inh: inhibitors of human IDH1 R132H | O75874 | IDH1 R132H reductase, diaphorase/resazurin fluorescence, 60 min | inhibition, % at 10 µM | 70,000 tested, 0.18% active | AID 624101; in the data active = inhibition above about 34%; inconclusive = no clear call, values can overlap the other calls; inactive = below about 11%;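 also: 0% = DMSO and 100% = no enzyme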
T cruzi growth-2: inhibitors of T. cruzi proliferation; inhibition, % at 8.35 µM; shares compounds with T cruzi growth-1; 5,600 tested, 72% active; T. cruzi beta-gal in NIH3T3, GalScreen luminescence, 90 h;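 active = mean replicate inhibition above about 95% and at least 55% of replicates individually reaching it, limit read from the data; inconclusive = only one of the two criteria is met; inactive = neither criterion is met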
T cruzi growth-3: Trypanosoma cruzi proliferation inhibition; 5,600 tested, 21% active; inhibition, % at 2.09 µM; AID 651740; T. cruzi beta-gal in NIH3T3, GalScreen luminescence, 90 h; shares compounds with T cruzi growth-1;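 active = mean inhibition above about 95%, with at least 55% of replicates also reaching it, limit read from the data; inconclusive = meets just one of the two conditions; inactive = meets neither condition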;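 also: plate controls were neutral control median for no effect and positive control median for full effect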
3T3 cytotox: cytotoxicity in mouse NIH/3T3 fibroblasts; 5,600 tested, 14% active; cytotoxicity (signal decrease), % at 8.35 µM; shares compounds with T cruzi growth-1; NIH/3T3 viability, CellTiter-Glo ATP luminescence, 90 h;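 active = mean signal decrease across replicates above about 35% based on untreated-well scatter, with enough replicates individually passing, limit read from the data; inconclusive = no rule stated though some were filed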;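 also: 0% = median of neutral control wells and 100% = median of positive control wells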
NIH3T3 tox 2: NIH/3T3 (mouse) viability loss; shares compounds with T cruzi growth-1; NIH/3T3 viability, CellTiter-Glo ATP luminescence, 90 h; inhibition, % at 24.9 µM; 5,600 tested, 56% active;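 active = mean loss of cell viability signal at or above a set limit, and enough replicates individually reaching it; inconclusive = meets only the mean limit or only the replicate share; inactive = meets neither condition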;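 also: 0% = median of neutral control wells and 100% = median of positive control wells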
The depositor's hits bear a star. This is one part of a sample in which hits are shown more often than they occur.

How did COc1ccc(S(=O)(=O)N(C)C[C@H]2Oc3cc(C#CC4CC4)ccc3S(=O)(=O)N([C@H](C)CO)C[C@@H]2C)cc1 do in these assays?
T cruzi growth-1: 106*; GASC1 inh: 1; T cruzi growth-2: 103*; T cruzi growth-3: 52; 3T3 cytotox: 22; NIH3T3 tox 2: 50*

Results for C[C@H](CO)N1C[C@H](C)[C@@H](CN(C)C)Oc2cc(C#CC3CCCC3)ccc2S1(=O)=O ?
T cruzi growth-1: -1; GASC1 inh: -1; IDH1 mut inh: -2

Results for Cc1[nH]c(=S)[nH]c(=O)c1Cc1ccc(C(=O)O)o1 ?
IDH1 mut inh: 3

How did CC(C)CC#Cc1ccc2c(c1)O[C@H](CN(C)Cc1ccccn1)[C@@H](C)CN([C@H](C)CO)S2(=O)=O do in these assays?
T cruzi growth-1: 124*; GASC1 inh: 2; IDH1 mut inh: -1; T cruzi growth-2: 106*; T cruzi growth-3: 94; 3T3 cytotox: 22; NIH3T3 tox 2: 106*

How did COc1cc2c(cc1NC(=S)NCc1ccco1)oc1ccccc12 do in these assays?
IDH1 mut inh: 2

What do the screens show for `N#Cc1cccc(-c2ccc3c(c2)[C@@H]2[C@@H](CCN2S(=O)(=O)c2ccc(F)cc2)[C@H](CO)N3)c1`?
T cruzi growth-1: 22; GASC1 inh: 0

What do the screens show for `CCC(=O)N1C[C@H]2[C@@H](c3ccccc31)[C@@H](CO)N2Cc1ccccc1OC`?
T cruzi growth-1: inconclusive; GASC1 inh: 2; T cruzi growth-2: 105*; T cruzi growth-3: 11; 3T3 cytotox: 22; NIH3T3 tox 2: 13

Results for CC(C)C#Cc1ccc2c(c1)O[C@@H](CN(C)C(=O)C1CCC1)[C@H](C)CN([C@@H](C)CO)S2(=O)=O ?
T cruzi growth-1: 80; GASC1 inh: 2; IDH1 mut inh: 7

What do the screens show for `CCn1c(SCC(=O)Nc2cccc(Cl)c2)nnc1-c1ccc(Cl)cc1Cl`?
IDH1 mut inh: 0

How did Cc1noc(C)c1S(=O)(=O)Nc1ccc2c(c1)C(=O)N([C@@H](C)CO)C[C@H](C)[C@@H](CN(C)Cc1ccc(C(F)(F)F)cc1)OCCCC[C@@H](C)O2 do in these assays?
T cruzi growth-1: 98*; GASC1 inh: 2; IDH1 mut inh: 4; T cruzi growth-2: inconclusive; T cruzi growth-3: inconclusive; 3T3 cytotox: 18; NIH3T3 tox 2: 105*

How did C[C@@H]1CCCCO[C@H](CN(C)C(=O)Nc2ccc(F)cc2)[C@H](C)CN([C@H](C)CO)C(=O)c2cc(NC(=O)CCC(F)(F)F)ccc2O1 do in these assays?
T cruzi growth-1: 98*; GASC1 inh: 0; T cruzi growth-2: 85; T cruzi growth-3: 72; 3T3 cytotox: 11; NIH3T3 tox 2: 32*

What do the screens show for `Cc1ccc(-c2cc(C(F)(F)F)n3nc(C(=O)NCc4cc(C)n(C)n4)cc3n2)cc1C`?
IDH1 mut inh: 0

How did Cc1ccc(N(C(C)C(=O)NC2CC2)S(C)(=O)=O)cc1 (stereo not given) do in these assays?
IDH1 mut inh: 0

Results for N#C[C@H]1[C@H](c2ccc(C#Cc3ccccc3F)cc2)[C@@H](CO)N1C(=O)c1cccnc1 ?
T cruzi growth-1: inconclusive; GASC1 inh: 0; T cruzi growth-2: 105*; T cruzi growth-3: 69; 3T3 cytotox: 4; NIH3T3 tox 2: 5

What do the screens show for `CCC(=O)N1C[C@@H]2[C@H](c3ccccc31)[C@H](CO)N2Cc1ccccc1OC`?
T cruzi growth-1: -5; GASC1 inh: 0

Results for C[C@H]1CCCCO[C@H](CN(C)S(=O)(=O)c2ccc(F)cc2)[C@@H](C)CN([C@@H](C)CO)C(=O)c2cc(NS(=O)(=O)c3ccc(F)cc3)ccc2O1 ?
T cruzi growth-1: 99*; GASC1 inh: 1; IDH1 mut inh: -1; T cruzi growth-2: 110*; T cruzi growth-3: 68; 3T3 cytotox: 3; NIH3T3 tox 2: -3

How did O=C(CCCCCCC(=O)N/N=C/c1cccnc1Br)NO do in these assays?
IDH1 mut inh: 0

How did COc1ccc(S(=O)(=O)N(C)CC(=O)Nc2ccc(C(N)=O)cc2)cc1C do in these assays?
IDH1 mut inh: 0

Results for CCOc1ccccc1NC(=O)C(C)Oc1ccc(OC)cc1 (stereo not given) ?
IDH1 mut inh: 0

What do the screens show for `NC(=O)CSc1nnc(-c2ccncc2)n1-c1cccc(C(F)(F)F)c1`?
IDH1 mut inh: 3

Results for C[C@H](CO)N1C[C@H](C)[C@H](CN(C)C(=O)Nc2ccc(F)cc2)Oc2c(NC(=O)c3ccc(-c4nccs4)cc3)cccc2C1=O ?
GASC1 inh: -1

What do the screens show for `COc1ccc(S(=O)(=O)Nc2ccc3c(c2)CC(=O)N([C@H](C)CO)C[C@H](C)[C@H](CN(C)Cc2ccc4c(c2)OCO4)O3)cc1`?
T cruzi growth-1: 69; GASC1 inh: -1

Results for O=C(Nc1cccc(F)c1)N1CCCCN2[C@@H](CO)[C@H](c3ccc(C#Cc4cccnc4)cc3)[C@@H]2C1 ?
T cruzi growth-1: 103*; GASC1 inh: -1; T cruzi growth-2: 103*; T cruzi growth-3: 79; 3T3 cytotox: 26; NIH3T3 tox 2: 101*

Results for COc1ccc(CN(C)C[C@@H]2OCCCC[C@@H](C)Oc3ccc(NC(=O)Nc4cccc5ccccc45)cc3C(=O)N([C@H](C)CO)C[C@H]2C)cc1 ?
T cruzi growth-1: 87; IDH1 mut inh: 0

What do the screens show for `C[C@@H]1CCCCO[C@@H](CN(C)Cc2ccc(C(F)(F)F)cc2)[C@@H](C)CN([C@H](C)CO)C(=O)c2cc(NS(=O)(=O)c3cccs3)ccc2O1`?
T cruzi growth-1: 81; GASC1 inh: 0

Results for CC(C)(C)c1csc(-c2sccc2CS(=O)(=O)c2ccc(Cl)cc2)n1 ?
IDH1 mut inh: 1

What do the screens show for `C[C@@H]1CN([C@H](C)CO)C(=O)c2cc(NS(C)(=O)=O)ccc2O[C@@H](C)CCCCO[C@@H]1CN(C)Cc1ccc(C(F)(F)F)cc1`?
T cruzi growth-1: 67; GASC1 inh: -1; IDH1 mut inh: -3

What do the screens show for `CN(C)C(=O)c1cccc(-c2ccc([C@@H]3[C@@H](CO)N(C(=O)C4CCC4)[C@H]3C#N)cc2)c1`?
T cruzi growth-1: 101*; GASC1 inh: -2; T cruzi growth-2: -25; T cruzi growth-3: 4; 3T3 cytotox: -15; NIH3T3 tox 2: 1
